Data set [1] has as its target T1, Angiotensin-converting enzyme (Rattus norvegicus, UniProt P47820).
T1 sequence (P47820 whole entry): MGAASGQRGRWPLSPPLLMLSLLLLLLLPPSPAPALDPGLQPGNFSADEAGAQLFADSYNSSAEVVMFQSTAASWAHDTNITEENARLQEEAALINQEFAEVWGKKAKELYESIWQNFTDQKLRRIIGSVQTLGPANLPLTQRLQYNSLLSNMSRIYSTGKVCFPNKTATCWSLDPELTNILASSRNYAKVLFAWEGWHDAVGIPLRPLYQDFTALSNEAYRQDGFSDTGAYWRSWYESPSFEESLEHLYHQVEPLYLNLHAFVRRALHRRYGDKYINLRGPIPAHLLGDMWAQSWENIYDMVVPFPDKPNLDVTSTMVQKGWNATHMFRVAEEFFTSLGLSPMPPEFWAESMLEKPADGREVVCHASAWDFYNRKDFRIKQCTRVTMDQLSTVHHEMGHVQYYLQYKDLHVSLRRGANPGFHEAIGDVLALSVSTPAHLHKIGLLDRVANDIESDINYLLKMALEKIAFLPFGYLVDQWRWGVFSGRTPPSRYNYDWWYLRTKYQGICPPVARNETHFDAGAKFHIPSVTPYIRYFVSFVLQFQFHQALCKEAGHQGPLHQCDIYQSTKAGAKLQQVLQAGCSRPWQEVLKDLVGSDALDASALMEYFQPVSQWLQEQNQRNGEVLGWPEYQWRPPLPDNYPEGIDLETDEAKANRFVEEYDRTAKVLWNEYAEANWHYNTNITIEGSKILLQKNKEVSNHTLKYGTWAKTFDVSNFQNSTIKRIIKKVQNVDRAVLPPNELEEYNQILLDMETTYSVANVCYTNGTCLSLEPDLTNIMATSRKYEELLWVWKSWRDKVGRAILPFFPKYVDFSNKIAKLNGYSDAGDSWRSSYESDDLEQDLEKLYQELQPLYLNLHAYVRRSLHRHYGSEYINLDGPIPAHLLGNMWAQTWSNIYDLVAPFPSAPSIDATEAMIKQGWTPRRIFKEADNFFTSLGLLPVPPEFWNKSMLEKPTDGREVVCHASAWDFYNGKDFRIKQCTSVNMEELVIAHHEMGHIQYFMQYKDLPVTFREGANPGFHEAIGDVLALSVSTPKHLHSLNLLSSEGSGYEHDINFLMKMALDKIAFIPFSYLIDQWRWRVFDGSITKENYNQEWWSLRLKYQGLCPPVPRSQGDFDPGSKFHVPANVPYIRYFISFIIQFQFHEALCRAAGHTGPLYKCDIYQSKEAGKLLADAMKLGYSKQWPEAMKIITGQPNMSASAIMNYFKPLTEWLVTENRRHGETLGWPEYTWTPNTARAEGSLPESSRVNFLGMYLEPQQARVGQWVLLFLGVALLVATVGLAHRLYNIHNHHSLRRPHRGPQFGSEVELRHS
The data set is described as follows: In vitro inhibitory activity against rat serum angiotensin I converting enzyme using hippuryl-glycyl-glycine as substrate. It is filed as cell-free.

The species entered for data set [2] is Rattus norvegicus. The data set can be described thus: Maximum rate for the hydrolysis of hippuryl-glycyl-glycine by rat serum ACE at the concentration of 3 nM. Type of data set: ADME. As to conditions: 0.003 µM. Put shortly: (§1)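 For rat serum ACE kinetics, the dependence of hippurylglycylglycine hydrolysis rate on substrate concentration was measured at increasing inhibitor concentrations. Apparent Km and Vmax were derived for each inhibitor level.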

The species entered for data set [3] is Rattus norvegicus. The data set can be described thus: Maximum rate for the hydrolysis of hippuryl-glycyl-glycine by rat serum ACE at the concentration of 12 nM. Type of data set: ADME. As to conditions: 0.012 µM. In short, it runs like this:
as §1

For data set [4], the species on record is Rattus norvegicus. The data set can be described thus: Maximum rate for the hydrolysis of hippuryl-glycyl-glycine by rat serum ACE. Type of data set: ADME. In short, it runs like this: as §1
Data set [5] is filed under the species Rattus norvegicus. The data set can be described thus: Maximum rate for the hydrolysis of hippuryl-glycyl-glycine by rat serum ACE at the concentration of 6 nM (mean +/- SEM). It is filed as ADME. As to conditions: 0.006 µM. Put shortly:
as §1

Substrate in data set [6]: CN(CC(=O)NO)C(=O)C1CCCCC1C(=O)O
The data set can be described thus: Michaelis-Menten's constant for the hydrolysis of hippuryl-glycyl-glycine by rat serum ACE at the concentration of 3 nM. Put shortly: as §1

Substrate in data set [7]: CN(CC(=O)NO)C(=O)C1CCCCC1C(=O)O
The data set can be described thus: Michaelis-Menten's constant for the hydrolysis of hippuryl-glycyl-glycine by rat serum ACE at the concentration of 12 nM. It is filed as cell-free. Put shortly: as §1

Substrate in data set [8]: CN(CC(=O)NO)C(=O)C1CCCCC1C(=O)O
The data set is described as follows: Michaelis-Menten's constant for the hydrolysis of hippuryl-glycyl-glycine by rat serum ACE. It is filed as cell-free. Put shortly: as §1

Substrate in data set [9]: CN(CC(=O)NO)C(=O)C1CCCCC1C(=O)O
The data set is described as follows: Michaelis-Menten's constant for the hydrolysis of hippuryl-glycyl-glycine by rat serum Angiotensin I Converting Enzyme at the concentration of 6 nM. It is filed as cell-free. In short, it runs like this: as §1

In general, IC50 refers to the point on the concentration scale where inhibition reaches its midpoint. A low value points to higher potency. For the molecule `CN(CC(=O)NO)C(=O)C1CCCCC1C(=O)O` (stereo in doubt; 16a), in [1], the IC50 was determined as 23.5 µM.

In the case of `CCN(CC(=O)NO)C(=O)C1CCCCC1C(=O)O` (stereo in doubt; 16c), in data set [1], the IC50 was 2.9 µM.

Turning to `O=C(O)C1CCCCC1C(=O)NCCS` (stereo in doubt; 8b), the IC50 in data set [1] stood at 10 µM.

`CCN(CC(=O)NO)C(=O)C1CCCCC1C(=O)O` (trans isomer) displayed an IC50 in data set [1] of 0.014 µM.

`CN(CC(=O)NOCc1ccccc1)C(=O)C1CCCCC1C(=O)O` (stereo in doubt; 9e): the IC50 in data set [1] was > 150 µM.

As for `CCN(CC(=O)NO)C(=O)C1CCCCC1C(=O)O` (cis isomer), in [1], the midpoint of inhibition, the IC50, lay at 0.057 µM.

In the case of `CN(CC(=O)NO)C(=O)C1CCCCC1C(=O)O` (trans isomer), it took 0.045 µM to reach half-maximal inhibition in data set [1] (IC50).

Consider `CCN(CC(=O)O)C(=O)C1CCCC1C(=O)O` (cis isomer), for which, in data set [1], the IC50 is > 150 µM.

`O=C(O)C1CCCCC1C(=O)CCS` (stereo unspecified): the IC50 in [1] amounted to 1.4 µM. This counts as single-digit micromolar.

As to `O=C(O)C1CCCCC1C(=O)CCS` (trans isomer), in data set [1], 1.7 µM corresponded to half-maximal inhibition (IC50).

For `CCN(CC(=O)NO)C(=O)C1CCCCC1C(=O)O` (stereo in doubt; 10g), the IC50 in data set [1] is 0.018 µM.

`O=C(CNC(=O)C1CCCCC1C(=O)O)NO` (trans isomer): it took 1.5 µM to reach half-maximal inhibition in data set [1] (IC50).

In turn, `CCN(CC(=O)O)C(=O)C1CCCCC1C(=O)O` (stereo in doubt; 7e) had an IC50 in data set [1] of 97 µM.

`O=C(CNC(=O)C1CCCCC1C(=O)O)NO` (cis isomer) yielded an IC50 in [1] of 3 µM.

In the case of `CC(C)N(CC(=O)NO)C(=O)C1CCCCC1C(=O)O` (trans isomer), the half-maximal inhibitory concentration (IC50) in data set [1] turned out to be 0.5 µM. This IC50 is about 6-fold lower than that of the molecule before.

Take `CN(CC(=O)O)C(=O)C1CCCCC1C(=O)O` (cis isomer): the IC50 in [1] is > 150 µM.

For `CCN(CC(=O)NO)C(=O)C1CCCCC1C(=O)O` (stereo in doubt; 21d), the IC50 in [1] worked out at 2.9 µM.

Molecule `CN(CC(=O)NO)C(=O)C1CCCC1C(=O)O` (stereo unspecified) returned an IC50 in data set [1] of 1.4 µM.

Consider `CCCN(CC(=O)NO)C(=O)C1CCCCC1C(=O)O` (trans isomer), for which, in data set [1], the IC50 amounted to 0.15 µM.

In the case of `CCCN(CC(=O)NO)C(=O)C1CCCCC1C(=O)O` (cis isomer), in data set [1], the IC50 was determined as 0.4 µM.

Consider `CN(CC(=O)NOCc1ccccc1)C(=O)C1CCCC1C(=O)O` (stereo unspecified), for which the IC50 in data set [1] was > 150 µM.

For `CCCN(CC(=O)O)C(=O)C1CCCCC1C(=O)O` (stereo unspecified), the IC50 in data set [1] was > 150 µM.

In data set [1], `O=C(O)CCC(=O)N1CCCC1C(=O)O` (stereo unspecified) registered an IC50 of 624 µM.

In data set [1], `CN(CC(=O)NO)C(=O)C1CCCCC1C(=O)O` (stereo in doubt; 21b) yielded an IC50 of 1.8 µM. This IC50 is about 350-fold lower than that of the molecule before.

Turning to `CN(CC(=O)NO)C(=O)C1CCCCC1C(=O)O` (cis isomer), half-maximal inhibition in [1] (IC50) was put at 0.012 µM.

In data set [1], `CCN(CC(=O)NO)C(=O)C1CCCCC1C(=O)O` (stereo in doubt; 21c) yielded an IC50 of 0.028 µM.

Molecule `CCN(CC(=O)O)C(=O)C1CCCCC1C(=O)O` (stereo in doubt; 7d) returned an IC50 in data set [1] of 75 µM.

On to `CN(CC(=O)NOCc1ccccc1)C(=O)C1CCCCC1C(=O)O` (cis isomer), for which the IC50 in [1] is > 150 µM.

For the molecule `CCN(CC(=O)NOCc1ccccc1)C(=O)C1CCCCC1C(=O)O` (trans isomer), the IC50 in [1] is > 150 µM.

With `O=C(O)CNC(=O)C1CCCCC1C(=O)O` (stereo unspecified), in data set [1], the IC50 was > 150 µM.

For the molecule `O=C(O)C1CCCC1C(=O)NCCS` (stereo unspecified), the IC50 in [1] was determined as 11 µM.

On to `CN(CC(=O)NO)C(=O)C1CCCCC1C(=O)O` (stereo in doubt; 21a), for which the Vmax worked out at 1.25 uM min-1 ml-1 in the data set filed under Rattus norvegicus [2], 1.36 uM min-1 ml-1 in the data set listed under Rattus norvegicus [3], 1.31 uM min-1 ml-1 in the data set filed under Rattus norvegicus [4] and 1.16 uM min-1 ml-1 in the data set filed under Rattus norvegicus [5]. The same molecule displayed an IC50 in data set [1] of 0.007 µM.

Take `CCN(CC(=O)NOCc1ccccc1)C(=O)C1CCCCC1C(=O)O` (cis isomer): in data set [1], the half-maximal inhibitory concentration (IC50) is > 150 µM.

Regarding `O=C(O)C1CCCCC1C(=O)NCCS` (trans isomer), the IC50 in data set [1] is > 150 µM.

As for `O=C(CNC(=O)C1CCCCC1C(=O)O)NOCc1ccccc1` (cis isomer), the half-maximal inhibitory concentration (IC50) in [1] was > 150 µM.

On to `CC(CC(=O)NO)C(=O)N1CCC[C@H]1C(=O)O` (stereo partly specified), for which the IC50 in [1] was 0.6 µM.

`O=C(CNC(=O)C1CCCCC1C(=O)O)NOCc1ccccc1` (stereo in doubt; 9b): the IC50 in [1] was > 150 µM.

`CN(CC(=O)NO)C(=O)C1CCCCC1C(=O)O` (stereo in doubt; 16b): the midpoint of inhibition in data set [1], the IC50, lay at 0.024 µM. In other words, the double-digit nanomolar range.

B1: Angiotensin-converting enzyme (Rattus norvegicus), P47820 (protein)
chain: MGAASGQRGRWPLSPPLLMLSLLLLLLLPPSPAPALDPGLQPGNFSADEAGAQLFADSYNSSAEVVMFQSTAASWAHDTNITEENARLQEEAALINQEFAEVWGKKAKELYESIWQNFTDQKLRRIIGSVQTLGPANLPLTQRLQYNSLLSNMSRIYSTGKVCFPNKTATCWSLDPELTNILASSRNYAKVLFAWEGWHDAVGIPLRPLYQDFTALSNEAYRQDGFSDTGAYWRSWYESPSFEESLEHLYHQVEPLYLNLHAFVRRALHRRYGDKYINLRGPIPAHLLGDMWAQSWENIYDMVVPFPDKPNLDVTSTMVQKGWNATHMFRVAEEFFTSLGLSPMPPEFWAESMLEKPADGREVVCHASAWDFYNRKDFRIKQCTRVTMDQLSTVHHEMGHVQYYLQYKDLHVSLRRGANPGFHEAIGDVLALSVSTPAHLHKIGLLDRVANDIESDINYLLKMALEKIAFLPFGYLVDQWRWGVFSGRTPPSRYNYDWWYLRTKYQGICPPVARNETHFDAGAKFHIPSVTPYIRYFVSFVLQFQFHQALCKEAGHQGPLHQCDIYQSTKAGAKLQQVLQAGCSRPWQEVLKDLVGSDALDASALMEYFQPVSQWLQEQNQRNGEVLGWPEYQWRPPLPDNYPEGIDLETDEAKANRFVEEYDRTAKVLWNEYAEANWHYNTNITIEGSKILLQKNKEVSNHTLKYGTWAKTFDVSNFQNSTIKRIIKKVQNVDRAVLPPNELEEYNQILLDMETTYSVANVCYTNGTCLSLEPDLTNIMATSRKYEELLWVWKSWRDKVGRAILPFFPKYVDFSNKIAKLNGYSDAGDSWRSSYESDDLEQDLEKLYQELQPLYLNLHAYVRRSLHRHYGSEYINLDGPIPAHLLGNMWAQTWSNIYDLVAPFPSAPSIDATEAMIKQGWTPRRIFKEADNFFTSLGLLPVPPEFWNKSMLEKPTDGREVVCHASAWDFYNGKDFRIKQCTSVNMEELVIAHHEMGHIQYFMQYKDLPVTFREGANPGFHEAIGDVLALSVSTPKHLHSLNLLSSEGSGYEHDINFLMKMALDKIAFIPFSYLIDQWRWRVFDGSITKENYNQEWWSLRLKYQGLCPPVPRSQGDFDPGSKFHVPANVPYIRYFISFIIQFQFHEALCRAAGHTGPLYKCDIYQSKEAGKLLADAMKLGYSKQWPEAMKIITGQPNMSASAIMNYFKPLTEWLVTENRRHGETLGWPEYTWTPNTARAEGSLPESSRVNFLGMYLEPQQARVGQWVLLFLGVALLVATVGLAHRLYNIHNHHSLRRPHRGPQFGSEVELRHS
For orientation: Km means the concentration of substrate that gives half-maximal velocity. As to B1, the Km came to 43 mM in [6], 129 mM in [7], 21 mM in [8] and 62 mM in [9].
